{"data": "Results of several laboratories", "target": "Beta-1 adrenergic receptor (ADRB1, Homo sapiens, UniProt P08588)", "note": "Lines come from different studies, so protocols differ."}
{"Compound": "C[C@H](C(=O)N[C@H]1COc2ccccc2[C@@H]1S(C)(=O)=O)c1ccc(F)cc1", "assay": "cell-free assay", "setting": "10 µM", "quantity": "inhibition", "value": "3%"}
{"Compound": "O=C(Nc1cccnn1)N1CCN([C@@H]2CCOc3cc(C(F)(F)F)ccc32)CC1", "assay": "cell-free assay", "setting": "20 µM", "quantity": "inhibition", "value": "27%"}
{"Compound": "Nc1ncc(-c2nc(N3CCOCC3)nc(N3CCOCC3)n2)c(C(F)F)n1", "assay": "cell-free assay, radioligand", "setting": "10 µM", "quantity": "remaining signal", "value": "93.2%"}
{"Compound": "COCc1c(-c2cc3cc(C)cc(OC)c3s2)c2c(N)ncnn2c1CN1CCNC(=O)C1", "assay": "ligand displacement, radioligand", "setting": "10 µM", "quantity": "inhibition", "value": "2%"}
{"Compound": "Cc1c(N2CCNCC2)nc2ccc(Br)cc2c1C(=O)NC[C@H](CCC(=O)O)c1ccccc1Cl", "assay": "ligand displacement", "setting": "10 µM", "quantity": "inhibition", "value": "12.6%"}
{"Compound": "c1ccc(C(NCCNC(c2ccccc2)c2ccccc2)c2ccccc2)cc1", "assay": "cell-free assay", "setting": "10 µM", "quantity": "inhibition", "value": "31%"}
{"Compound": "Cn1cncc1[C@@](O)(COc1ccc(C#N)cc1-c1ccc(OC(F)(F)F)cc1)c1ccc(C#N)cc1", "assay": "ligand displacement", "setting": "10 µM", "quantity": "inhibition", "value": "-16.5%"}
{"Compound": "CN(CCN1CCC(OC(=O)Nc2ccccc2-c2ccccc2)CC1)C(=O)c1ccc(CN2CCC(C(N)=O)CC2)cc1", "assay": "ligand displacement, radioligand", "setting": "1 µM", "quantity": "inhibition", "value": "14%"}
{"Compound": "CC(C)N1CCC[C@H]1CNC(=O)c1cn(C2CCCC2)c(=O)c2c1c1ccccc1n2C", "assay": "ligand displacement, radioligand", "setting": "10 µM", "quantity": "inhibition", "value": "24%"}
{"Compound": "Clc1ccc2c(C3CCN(CCc4c[nH]c5ccccc45)CC3)c[nH]c2c1", "assay": "ligand displacement, radioligand", "setting": "10 µM", "quantity": "inhibition", "value": "84%"}
{"Compound": "COc1ccc(S(=O)(=O)N2CCCCC2)cc1C", "assay": "ligand displacement, radioligand", "setting": "10 µM", "quantity": "inhibition", "value": "< 30%"}
